Results from ChEMBL document CHEMBL3745596, “Chlorophenoxy aminoalkyl derivatives as histamine H(3)R ligands and antiseizure agents” (Bioorg Med Chem, 2016).
Active and inactive are the calls of the source.

How the values were obtained:
Mus musculus [1] = assay: Anticonvulsant activity in CF1 albino mouse assessed as protection against maximal electroshock-induced seizure at 30 mg/kg, ip after 4 hrs; type: functional, organism-based
Summary of the method: (§1)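 Male CF-1 mice dosed ip as suspension in 0.5% methylcellulose. Corneal electrodes deliver 60 Hz alternating current, 50 mA for […], after a drop of 0.5% tetracaine HCl in 0.9% NaCl per eye. Protection means abolition of hindlimb tonic extension; scored as protected/tested, or ED50 with 95% confidence interval.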

Mus musculus [2] = assay: Neurotoxicity in CF1 albino mouse assessed as unable to grasp rotarod, death, diarrhea, loss of righting reflux and clonic seizure at 100 mg/kg, ip after 0.5 hrs by rotarod test; type: toxicity, organism-based; details: in vivo
Summary of the method: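 Male albino CF-1 mice dosed ip with compound suspended in 0.5% methylcellulose, then placed on a 1-inch knurled plastic rod turning at 6 rpm. A fall three times within 1 min counted as neurotoxicity. Observations were made at 0.5 h and 4 h after dosing. Result given as animals showing toxicity per animals tested, with the kind of toxicity recorded.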

Rattus norvegicus [3] = assay: Neurotoxicity in Sprague-Dawley rat at 30 mg/kg, ip after 1 hr by rotarod test; type: toxicity, organism-based; details: in vivo
Summary of the method: (§2)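 Male Sprague–Dawley rats given compound ip as a suspension in 0.5% methylcellulose, groups of four. Rotarod: 1 inch knurled rod at 6 rpm; three falls within 1 min counts as neurotoxic. Scored as number toxic/number tested at pretreatment times between 0.25 and 4 h, or at the stated time.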

Mus musculus [4] = assay: Anticonvulsant activity in ip dosed CF1 albino mouse assessed as protection against subcutaneous pentetrazole-induced seizure after 0.25 hrs; type: functional
Summary of the method: (§3)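 Male CF-1 mice, ip in 0.5% methylcellulose; pentetrazole at CD97 (85 mg/kg) injected subcutaneously in a loose fold of neck skin. Observed 30 min; absence of even a threshold seizure (single clonic spasm lasting at least 5 s) counted as protection. Scored protected/tested, or ED50.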

Mus musculus [5] = assay: Anticonvulsant activity in CF1 albino mouse assessed as protection against 6 Hz-psychomotor-induced seizure at 60 mg/kg, ip after 4 hrs; type: functional, organism-based
Summary of the method: (§4)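 Male CF-1 mice, ip suspension in 0.5% methylcellulose. Corneal stimulation 0.2 ms monopolar rectangular pulses at 6 Hz, 32 mA for 3 s via constant-current device; mice without minimal clonic phase seizure counted protected. Groups of four; read at 0.25, 0.5, 1, 2, 4 h; result as protected/tested.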

Rattus norvegicus [6] = assay: Anticonvulsant activity in Sprague-Dawley rat assessed as protection against maximal electroshock-induced seizure at 30 mg/kg, ip after 2 hrs; type: functional, organism-based
Mus musculus [7] = assay: Neurotoxicity in CF1 albino mouse at 30 mg/kg, ip after 0.5 hrs by rotarod test; type: toxicity, organism-based; details: in vivo
Summary of the method: (§5)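 Rotarod neurotoxicity in male albino CF-1 mice dosed ip with compound suspended in 0.5% methylcellulose. Animal placed on a 1 inch diameter knurled plastic rod rotating at 6 rpm. Neurotoxicity scored when the animal falls off three times within 1 min. Readout is number of animals toxic/number tested at the stated time after dosing. TD50 with 95% confidence interval from the quantitative study.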

Mus musculus [8] = assay: Neurotoxicity in ip dosed CF1 albino mouse after 0.25 hrs by rotarod test; type: toxicity, organism-based; details: in vivo
Summary of the method: as §5, with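 “dosing.” for “dosing. TD50 with 95% confidence interval from the quantitative study.”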

Rattus norvegicus [9] = assay: Anticonvulsant activity in ip dosed Sprague-Dawley rat assessed as protection against maximal electroshock-induced seizure after 1 hr; type: functional
Rattus norvegicus [10] = assay: Neurotoxicity in Sprague-Dawley rat at 30 mg/kg, ip after 0.5 hrs by rotarod test; type: toxicity, organism-based; details: in vivo; summary of the method: as §2
Mus musculus [11] = assay: Protective index, ratio of TD50 for ip dosed CF1 albino mouse to ED50 for ip dosed CF1 albino mouse assessed as protection against maximal electroshock-induced seizure after 0.25 hrs; type: functional
Mus musculus [12] = assay: Anticonvulsant activity in CF1 albino mouse assessed as protection against 6 Hz-psychomotor-induced seizure at 30 mg/kg, ip after 0.25 to 4 hrs; type: functional, organism-based; summary of the method: as §4
Mus musculus [13] = assay: Neurotoxicity in CF1 albino mouse at 30 mg/kg, ip after 4 hrs by rotarod test; type: toxicity, organism-based; details: in vivo; summary of the method: as §5
Mus musculus [14] = assay: Anticonvulsant activity in CF1 albino mouse assessed as protection against subcutaneous pentetrazole-induced seizure at 300 mg/kg, ip after 0.5 hrs; type: functional, organism-based; summary of the method: as §3
Rattus norvegicus [15] = assay: Anticonvulsant activity in Sprague-Dawley rat assessed as protection against maximal electroshock-induced seizure at 30 mg/kg, ip after 0.5 hrs; type: functional, organism-based
Mus musculus [16] = assay: Anticonvulsant activity in CF1 albino mouse assessed as protection against maximal electroshock-induced seizure at 3 mg/kg, ip after 0.5 hrs; type: functional, organism-based; summary of the method: as §1
Mus musculus [17] = assay: Neurotoxicity in CF1 albino mouse at 3 mg/kg, ip after 0.5 hrs by rotarod test; type: toxicity, organism-based; details: in vivo; summary of the method: as §5
Histamine H3 receptor = Histamine H3 receptor (Homo sapiens, UniProt Q9Y5N1); assay: Displacement of [3H]-Nalpha-methylhistamine from human recombinant histamine H3 receptor expressed in HEK293 cells after 90 mins; type: cell-based
Rattus norvegicus [18] = assay: Neurotoxicity in Sprague-Dawley rat at 30 mg/kg, ip after 4 hrs by rotarod test; type: toxicity, organism-based; details: in vivo; summary of the method: as §2
Mus musculus [19] = assay: Anticonvulsant activity in ip dosed CF1 albino mouse assessed as protection against maximal electroshock-induced seizure after 0.25 hrs; type: functional; summary of the method: as §1
Mus musculus [20] = assay: Anticonvulsant activity in CF1 albino mouse assessed as protection against subcutaneous pentetrazole-induced seizure at 30 mg/kg, ip after 4 hrs; type: functional, organism-based; summary of the method: as §3
Mus musculus [21] = assay: Anticonvulsant activity in CF1 albino mouse assessed as protection against subcutaneous pentetrazole-induced seizure at 100 mg/kg, ip after 0.5 hrs; type: functional, organism-based; summary of the method: as §3
Rattus norvegicus [22] = assay: Protective index, ratio of TD50 for ip dosed Sprague-Dawley rat to ED50 for ip dosed Sprague-Dawley rat assessed as protection against maximal electroshock-induced seizure after 1 hr; type: functional
Summary of the method: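 PI = TD50/ED50. Male CF-1 mice or male Sprague–Dawley rats given compound ip as 0.5% methylcellulose suspension. MES: 60 Hz corneal current, 50 mA mice or 150 mA rats, for […] after tetracaine eye drops; protection is abolition of hindlimb tonic extension.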

Mus musculus [23] = assay: Anticonvulsant activity in CF1 albino mouse assessed as protection against maximal electroshock-induced seizure at 10 mg/kg, ip after 0.5 hrs; type: functional, organism-based; summary of the method: as §1
Mus musculus [24] = assay: Anticonvulsant activity in CF1 albino mouse assessed as protection against maximal electroshock-induced seizure at 100 mg/kg, ip after 4 hrs; type: functional, organism-based; summary of the method: as §1
Mus musculus [25] = assay: Neurotoxicity in CF1 albino mouse at 10 mg/kg, ip after 0.5 hrs by rotarod test; type: toxicity, organism-based; details: in vivo
Summary of the method: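 Rotarod neurotoxicity in male CF-1 mice dosed ip as 0.5% methylcellulose suspension: mouse placed on 1 inch knurled rod rotating at 6 rpm; toxicity when the animal falls off three times within 1 min, with other signs noted. Scored as toxic/tested at 0.5 h and 4 h.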

Mus musculus [26] = assay: Neurotoxicity in CF1 albino mouse at 30 mg/kg, ip after 0.25 to 4 hrs by rotarod test; type: toxicity, organism-based; details: in vivo; summary of the method: as §5
Rattus norvegicus [27] = assay: Anticonvulsant activity in Sprague-Dawley rat assessed as protection against maximal electroshock-induced seizure at 30 mg/kg, ip after 1 hr; type: functional, organism-based
Rattus norvegicus [28] = assay: Anticonvulsant activity in Sprague-Dawley rat assessed as protection against pilocarpine-induced convulsive status epilepticus at 50 mg/kg, ip; type: functional, organism-based
Summary of the method: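 Male Sprague Dawley rats (150–180 g) dosed ip, pilocarpine 50 mg/kg ip given; compound dosed immediately at first behavioral Stage 3 seizure or 30 min later. Number protected from Racine Stage 3 or greater seizures recorded.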

Chain of Histamine H3 receptor (Q9Y5N1 whole entry): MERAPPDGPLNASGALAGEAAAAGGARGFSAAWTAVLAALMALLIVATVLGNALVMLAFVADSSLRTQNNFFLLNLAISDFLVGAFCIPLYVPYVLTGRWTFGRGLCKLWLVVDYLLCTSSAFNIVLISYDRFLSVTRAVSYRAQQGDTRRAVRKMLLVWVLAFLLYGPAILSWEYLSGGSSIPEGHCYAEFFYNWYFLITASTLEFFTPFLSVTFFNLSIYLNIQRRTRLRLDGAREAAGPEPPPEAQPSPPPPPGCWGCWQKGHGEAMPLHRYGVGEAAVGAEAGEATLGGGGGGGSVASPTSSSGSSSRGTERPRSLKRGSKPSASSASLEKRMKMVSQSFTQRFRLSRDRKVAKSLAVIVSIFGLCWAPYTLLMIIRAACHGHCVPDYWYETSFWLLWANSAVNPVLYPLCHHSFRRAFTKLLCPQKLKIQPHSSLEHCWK

CC1CCCN(CCCCCCCOc2ccc(Cl)cc2)C1.O=C(O)C(=O)O (centres undefined)
Activity (Mus musculus [1]): Active | Activity (Mus musculus [2]): Toxic | Activity (Rattus norvegicus [3]): Non-toxic | ED50 (Mus musculus [4]): > 47 mg/kg | Activity (Mus musculus [5]): inactive | Activity (Rattus norvegicus [6]): Active | Activity (Mus musculus [7]): Non-toxic | TD50 (median neurotoxic dose) (Mus musculus [8]): 48.28 mg/kg | ED50 (Rattus norvegicus [9]): 13.2 mg/kg | Activity (Rattus norvegicus [10]): Non-toxic | Ratio TD50/ED50 (Mus musculus [11]): 3 | Activity (Mus musculus [12]): inactive | Activity (Mus musculus [13]): Non-toxic | Activity (Mus musculus [14]): inactive | Activity (Rattus norvegicus [15]): Active | Activity (Mus musculus [16]): inactive | Activity (Mus musculus [17]): Non-toxic | Ki (Histamine H3 receptor): 180 nM | Activity (Rattus norvegicus [18]): Non-toxic | ED50 (Mus musculus [19]): 16.1 mg/kg | Activity (Mus musculus [20]): inactive | Activity (Mus musculus [21]): inactive | Ratio TD50/ED50 (Rattus norvegicus [22]): 3.8 | Activity (Mus musculus [23]): inactive | Activity (Mus musculus [24]): Active | Activity (Mus musculus [25]): Non-toxic | Activity (Mus musculus [26]): Non-toxic | Activity (Rattus norvegicus [27]): Active | Activity (Rattus norvegicus [28]): inactive
